In ChEMBL document CHEMBL4312019, “Design, synthesis, and evaluation of compounds capable of reducing Pseudomonas aeruginosa virulence” (Eur J Med Chem, 2020):
Values after ≈ are worked out from the molar mass of the structure shown. Active and inactive are the calls of the source. No cut-off for these calls is given here.

Key:
[1] = molecular target: Muscarinic acetylcholine receptor M1 (Homo sapiens) (UniProt P11229); assay: Displacement of [3H]-QNB/[3H]-NMS from human recombinant muscarinic acetylcholine M1 receptor expressed in stable CHO cells incubated for 90 mins by microbeta scintillation counting method; assay type: cell-based
NIH3T3 [2] = assay: Cytotoxicity against mouse NIH/3T3 cells measured after 48 hrs by MTT assay; assay type: cell-based; details: NIH3T3, 48 h
NIH3T3 [3] = assay: Cytotoxicity against mouse NIH/3T3 cells measured after 72 hrs by MTT assay; assay type: cell-based; details: NIH3T3, 72 h
[4] = molecular target: 5-hydroxytryptamine receptor 1A (Homo sapiens) (UniProt P08908); assay: Displacement of [3H]-8-OH-DPAT from human recombinant 5HT1A receptor expressed in stable CHO cells at 10 uM incubated for 90 mins by microbeta scintillation counting method; assay type: cell-based
Sequence of 5-hydroxytryptamine receptor 1A (Homo sapiens) (P08908 whole entry): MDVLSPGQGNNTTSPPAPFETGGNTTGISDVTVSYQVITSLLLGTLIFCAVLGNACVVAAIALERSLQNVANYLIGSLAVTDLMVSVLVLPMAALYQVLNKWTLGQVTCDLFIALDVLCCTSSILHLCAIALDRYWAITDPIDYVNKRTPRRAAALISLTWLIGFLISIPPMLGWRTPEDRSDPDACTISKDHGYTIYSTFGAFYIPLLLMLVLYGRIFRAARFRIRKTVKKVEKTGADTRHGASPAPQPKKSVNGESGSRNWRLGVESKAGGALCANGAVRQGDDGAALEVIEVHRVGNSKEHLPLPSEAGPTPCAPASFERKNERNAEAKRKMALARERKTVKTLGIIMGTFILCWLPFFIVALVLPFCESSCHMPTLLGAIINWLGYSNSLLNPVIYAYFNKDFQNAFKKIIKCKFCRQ
Procedure, shortened: (§1)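 Primary radioligand binding screen run by the NIMH Psychoactive Drug Screening Program, with one test level of 10 μM. The read-out was inhibition of radioligand binding at each receptor.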

[5] = molecular target: 5-hydroxytryptamine receptor 1B (Homo sapiens) (UniProt P28222); assay: Displacement of [3H]-5-CT from human recombinant 5HT1B receptor expressed in stable HEK cells at 10 uM incubated for 90 mins by microbeta scintillation counting method; assay type: cell-based; procedure, shortened: as §1
Sequence of 5-hydroxytryptamine receptor 1B (Homo sapiens) (P28222 whole entry): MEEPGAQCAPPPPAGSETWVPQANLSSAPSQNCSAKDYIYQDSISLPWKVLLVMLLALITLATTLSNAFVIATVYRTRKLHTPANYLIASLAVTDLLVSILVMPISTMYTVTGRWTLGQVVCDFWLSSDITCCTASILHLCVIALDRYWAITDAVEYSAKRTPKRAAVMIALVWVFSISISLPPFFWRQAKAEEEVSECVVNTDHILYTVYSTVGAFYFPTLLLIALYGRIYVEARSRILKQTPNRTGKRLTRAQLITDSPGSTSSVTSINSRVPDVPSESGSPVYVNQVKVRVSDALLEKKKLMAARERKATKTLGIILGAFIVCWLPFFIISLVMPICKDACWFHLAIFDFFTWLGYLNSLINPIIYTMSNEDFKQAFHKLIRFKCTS

[6] = molecular target: 5-hydroxytryptamine receptor 1D (Homo sapiens) (UniProt P28221); assay: Displacement of [3H]-5-CT from human recombinant 5HT1D receptor expressed in HEKT cells at 10 uM incubated for 90 mins by microbeta scintillation counting method; assay type: cell-based; procedure, shortened: as §1
Sequence of 5-hydroxytryptamine receptor 1D (Homo sapiens) (P28221 whole entry): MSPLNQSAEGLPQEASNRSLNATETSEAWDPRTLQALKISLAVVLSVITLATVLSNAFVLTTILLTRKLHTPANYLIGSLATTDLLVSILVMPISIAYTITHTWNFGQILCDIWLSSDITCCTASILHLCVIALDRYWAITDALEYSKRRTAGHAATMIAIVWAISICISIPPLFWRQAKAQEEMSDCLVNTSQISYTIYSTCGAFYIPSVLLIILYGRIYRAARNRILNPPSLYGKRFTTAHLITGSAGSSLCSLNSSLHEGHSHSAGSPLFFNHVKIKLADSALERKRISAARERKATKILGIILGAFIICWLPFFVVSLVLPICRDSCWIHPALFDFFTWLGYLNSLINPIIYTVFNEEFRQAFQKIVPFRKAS

[7] = molecular target: 5-hydroxytryptamine receptor 1E (Homo sapiens) (UniProt P28566); assay: Displacement of [3H]-5-HT from human recombinant 5HT1E receptor expressed in stable HEK cells at 10 uM incubated for 90 mins by microbeta scintillation counting method; assay type: cell-based; procedure, shortened: as §1
[8] = molecular target: 5-hydroxytryptamine receptor 2C (Homo sapiens) (UniProt P28335); assay: Displacement of [3H]-Mesulergin from human recombinant 5HT2C receptor expressed in CHO cells at 10 uM incubated for 90 mins by microbeta scintillation counting method; assay type: cell-based; procedure, shortened: as §1
Sequence of 5-hydroxytryptamine receptor 2C (Homo sapiens) (P28335 whole entry): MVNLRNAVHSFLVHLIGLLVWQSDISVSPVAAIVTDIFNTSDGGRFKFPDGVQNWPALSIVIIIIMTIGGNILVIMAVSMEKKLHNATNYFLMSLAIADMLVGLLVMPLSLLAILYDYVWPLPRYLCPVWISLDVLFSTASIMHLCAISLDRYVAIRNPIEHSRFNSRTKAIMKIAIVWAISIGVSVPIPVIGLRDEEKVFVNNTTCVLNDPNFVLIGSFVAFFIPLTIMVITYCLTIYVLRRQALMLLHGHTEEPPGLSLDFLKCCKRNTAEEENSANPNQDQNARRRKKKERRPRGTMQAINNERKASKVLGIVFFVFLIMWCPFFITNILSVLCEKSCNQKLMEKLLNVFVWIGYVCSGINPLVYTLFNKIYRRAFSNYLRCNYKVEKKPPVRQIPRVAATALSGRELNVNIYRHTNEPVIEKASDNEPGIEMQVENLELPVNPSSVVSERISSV

[9] = molecular target: 5-hydroxytryptamine receptor 3A (Homo sapiens) (UniProt P46098); assay: Displacement of [3H]-GR65630 from human recombinant 5HT3 receptor expressed in HEKT cells at 10 uM incubated for 90 mins by microbeta scintillation counting method; assay type: cell-based; procedure, shortened: as §1
Sequence of 5-hydroxytryptamine receptor 3A (Homo sapiens) (P46098 whole entry): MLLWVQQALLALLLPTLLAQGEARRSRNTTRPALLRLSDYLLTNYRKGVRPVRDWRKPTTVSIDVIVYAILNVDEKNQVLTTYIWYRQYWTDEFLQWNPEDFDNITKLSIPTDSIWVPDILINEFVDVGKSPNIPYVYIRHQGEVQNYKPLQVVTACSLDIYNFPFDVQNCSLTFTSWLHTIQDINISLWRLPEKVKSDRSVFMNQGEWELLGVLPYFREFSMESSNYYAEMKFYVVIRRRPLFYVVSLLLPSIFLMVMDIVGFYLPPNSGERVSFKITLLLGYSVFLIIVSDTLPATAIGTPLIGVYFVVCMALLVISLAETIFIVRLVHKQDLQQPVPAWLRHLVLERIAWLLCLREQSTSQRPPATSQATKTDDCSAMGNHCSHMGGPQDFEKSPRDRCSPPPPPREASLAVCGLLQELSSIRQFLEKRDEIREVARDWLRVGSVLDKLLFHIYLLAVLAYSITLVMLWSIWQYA

[10] = molecular target: Alpha-1A adrenergic receptor (Homo sapiens) (UniProt P35348); assay: Displacement of [3H]-prazosin from human recombinant alpha1A adrenergic receptor at 10 uM incubated for 90 mins by microbeta scintillation counting method; procedure, shortened: as §1
[11] = molecular target: Alpha-1D adrenergic receptor (Homo sapiens) (UniProt P25100); assay: Displacement of [3H]-8-OH-DPAT from human recombinant alpha1D adrenergic receptor at 10 uM incubated for 90 mins by microbeta scintillation counting method; procedure, shortened: as §1
Sequence of Alpha-1D adrenergic receptor (Homo sapiens) (P25100 whole entry): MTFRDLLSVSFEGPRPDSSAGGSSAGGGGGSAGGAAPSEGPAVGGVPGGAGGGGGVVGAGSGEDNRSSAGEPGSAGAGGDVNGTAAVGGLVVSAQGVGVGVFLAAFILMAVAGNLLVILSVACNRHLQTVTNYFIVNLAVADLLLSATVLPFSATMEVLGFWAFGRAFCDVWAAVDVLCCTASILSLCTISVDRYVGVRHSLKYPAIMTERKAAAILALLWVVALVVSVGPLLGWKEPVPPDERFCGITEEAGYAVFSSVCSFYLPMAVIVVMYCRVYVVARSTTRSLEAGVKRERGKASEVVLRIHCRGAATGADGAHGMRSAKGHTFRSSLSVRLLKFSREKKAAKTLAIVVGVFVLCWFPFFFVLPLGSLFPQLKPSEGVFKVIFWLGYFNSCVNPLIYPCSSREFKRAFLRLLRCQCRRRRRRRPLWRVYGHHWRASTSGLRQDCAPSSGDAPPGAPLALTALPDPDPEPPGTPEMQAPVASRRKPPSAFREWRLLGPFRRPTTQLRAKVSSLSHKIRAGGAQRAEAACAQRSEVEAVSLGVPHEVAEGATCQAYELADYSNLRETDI

[12] = molecular target: Beta-1 adrenergic receptor (Homo sapiens) (UniProt P08588); assay: Displacement of [125I]-pindolol from recombinant human beta1 adrenergic receptor expressed in CHO Flp-In cells incubated for 90 mins by microbeta scintillation counting method; assay type: cell-based
Sequence of Beta-1 adrenergic receptor (Homo sapiens) (P08588 whole entry, looked up): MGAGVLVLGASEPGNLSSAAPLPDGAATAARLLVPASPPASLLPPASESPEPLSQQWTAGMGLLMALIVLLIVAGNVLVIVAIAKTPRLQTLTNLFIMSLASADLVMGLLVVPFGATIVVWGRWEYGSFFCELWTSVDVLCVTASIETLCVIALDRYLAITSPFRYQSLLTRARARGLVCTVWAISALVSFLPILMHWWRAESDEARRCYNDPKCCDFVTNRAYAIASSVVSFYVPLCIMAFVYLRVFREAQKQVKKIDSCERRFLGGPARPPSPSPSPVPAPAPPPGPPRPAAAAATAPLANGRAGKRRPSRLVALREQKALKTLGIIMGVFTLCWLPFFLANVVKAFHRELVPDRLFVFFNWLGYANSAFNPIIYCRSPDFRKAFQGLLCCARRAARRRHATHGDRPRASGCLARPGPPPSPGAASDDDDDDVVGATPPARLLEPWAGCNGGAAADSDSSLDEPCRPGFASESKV

[13] = molecular target: Beta-2 adrenergic receptor (Homo sapiens) (UniProt P07550); assay: Displacement of [125I]-CGP12177 from recombinant human beta2 adrenergic receptor expressed in HEK Flp-In cells measured after 90 mins by microbeta scintillation counting method; assay type: cell-based
[14] = molecular target: Beta-3 adrenergic receptor (Homo sapiens) (UniProt P13945); assay: Displacement of [3H]-CGP12177 from human recombinant adrenergic beta3 receptor expressed in Flp-In HEK cells incubated for 90 mins by microbeta scintillation counting method; assay type: cell-based
Rattus norvegicus = species: Rattus norvegicus; assay: Displacement of [3H]-Flunitrazepam from BZP receptor in rat brain at 10 uM incubated for 90 mins by microbeta scintillation counting method; assay type: tissue-based; procedure, shortened: as §1
[15] = molecular target: D(1A) dopamine receptor (Homo sapiens) (UniProt P21728); assay: Displacement of [3H]-SCH23390 from human recombinant dopamine D1 receptor expressed in HEKT cells incubated for 90 mins by microbeta scintillation counting method; assay type: cell-based
[16] = molecular target: D(2) dopamine receptor (Homo sapiens) (UniProt P14416); assay: Displacement of [3H]-N-methylspiperone from human recombinant dopamine D2 receptor expressed in stable fibroblast cells incubated for 90 mins by microbeta scintillation counting method; assay type: cell-based
Sequence of D(2) dopamine receptor (Homo sapiens) (P14416 whole entry): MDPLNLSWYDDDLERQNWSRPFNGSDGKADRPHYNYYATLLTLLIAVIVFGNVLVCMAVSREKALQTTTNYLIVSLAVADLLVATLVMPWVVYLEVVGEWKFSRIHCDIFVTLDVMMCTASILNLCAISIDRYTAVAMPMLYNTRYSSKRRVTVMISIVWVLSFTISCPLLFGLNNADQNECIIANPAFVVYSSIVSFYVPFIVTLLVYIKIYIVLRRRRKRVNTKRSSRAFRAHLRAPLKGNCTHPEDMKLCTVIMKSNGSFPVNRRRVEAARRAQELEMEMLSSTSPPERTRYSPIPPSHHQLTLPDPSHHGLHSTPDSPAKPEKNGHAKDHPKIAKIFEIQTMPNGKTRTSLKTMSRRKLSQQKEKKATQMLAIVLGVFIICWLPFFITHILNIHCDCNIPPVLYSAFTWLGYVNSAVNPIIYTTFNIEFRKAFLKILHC

[17] = molecular target: D(3) dopamine receptor (Homo sapiens) (UniProt P35462); assay: Displacement of [3H]-N-methylspiperone from human recombinant dopamine D3 receptor expressed in HEKT cells incubated for 90 mins by microbeta scintillation counting method; assay type: cell-based
[18] = molecular target: D(4) dopamine receptor (Homo sapiens) (UniProt P21917); assay: Displacement of [3H]-methylspiperone from human recombinant dopamine D4 receptor expressed in stable HEK cells incubated for 90 mins by microbeta scintillation counting method; assay type: cell-based
Sequence of D(4) dopamine receptor (Homo sapiens) (P21917 whole entry): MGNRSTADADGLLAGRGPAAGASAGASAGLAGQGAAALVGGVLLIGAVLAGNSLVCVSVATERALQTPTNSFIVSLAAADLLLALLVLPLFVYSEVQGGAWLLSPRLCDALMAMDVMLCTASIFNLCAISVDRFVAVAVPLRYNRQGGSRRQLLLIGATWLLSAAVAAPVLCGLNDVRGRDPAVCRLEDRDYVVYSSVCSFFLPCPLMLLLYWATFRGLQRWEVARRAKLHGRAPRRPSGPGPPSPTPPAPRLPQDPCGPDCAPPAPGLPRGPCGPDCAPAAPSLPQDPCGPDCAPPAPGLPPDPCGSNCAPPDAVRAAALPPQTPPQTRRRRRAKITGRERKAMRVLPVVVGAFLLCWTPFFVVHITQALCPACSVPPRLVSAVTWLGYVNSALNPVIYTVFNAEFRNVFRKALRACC

[19] = molecular target: D(1B) dopamine receptor (Homo sapiens) (UniProt P21918); assay: Displacement of [3H]-SCH23390 from human recombinant dopamine D5 receptor expressed in HEKT cells incubated for 90 mins by microbeta scintillation counting method; assay type: cell-based
[20] = molecular target: Sodium-dependent dopamine transporter (Homo sapiens) (UniProt Q01959); assay: Displacement of [3H]-Win35428 from human recombinant DAT receptor expressed in stable HEK cells incubated for 90 mins by microbeta scintillation counting method; assay type: cell-based
[21] = molecular target: Delta-type opioid receptor (Homo sapiens) (UniProt P41143); assay: Displacement of [3H]-DADLE from human recombinant DOR receptor expressed in stable HEK cells incubated for 90 mins by microbeta scintillation counting method; assay type: cell-based
[22] = molecular target: Kappa-type opioid receptor (Homo sapiens) (UniProt P41145); assay: Displacement of [3H]-U69593 from human recombinant KOR receptor expressed in stable HEK cells incubated for 90 mins by microbeta scintillation counting method; assay type: cell-based
[23] = molecular target: Mu-type opioid receptor (Homo sapiens) (UniProt P35372); assay: Displacement of [3H]-DAMGO from human recombinant MOR receptor expressed in stable HEK cells incubated for 90 mins by microbeta scintillation counting method; assay type: cell-based
[24] = molecular target: Histamine H2 receptor (Homo sapiens) (UniProt P25021); assay: Displacement of [125I]-Iodoaminopotentidine from human recombinant histamine H2 receptor expressed in stable HEK cells incubated for 90 mins by microbeta scintillation counting method; assay type: cell-based
[25] = molecular target: Muscarinic acetylcholine receptor M3 (Homo sapiens) (UniProt P20309); assay: Displacement of [3H]-QNB/[3H]-NMS from human recombinant muscarinic acetylcholine M3 receptor expressed in stable CHO cells incubated for 90 mins by microbeta scintillation counting method; assay type: cell-based
[26] = molecular target: Muscarinic acetylcholine receptor M5 (Homo sapiens) (UniProt P08912); assay: Displacement of [3H]-QNB/[3H]-NMS from human recombinant muscarinic acetylcholine M5 receptor expressed in stable CHO cells incubated for 90 mins by microbeta scintillation counting method; assay type: cell-based
[27] = molecular target: Sigma non-opioid intracellular receptor 1 (Homo sapiens) (UniProt Q99720); assay: Displacement of [3H]-Pentazocine from human recombinant sigma1 receptor expressed in HEKT cells incubated for 90 mins by microbeta scintillation counting method; assay type: cell-based
[28] = molecular target: Sigma intracellular receptor 2 (Homo sapiens) (UniProt Q5BJF2); assay: Displacement of [3H]-[…] from human recombinant sigma2 receptor expressed in HEKT cells incubated for 90 mins by microbeta scintillation counting method; assay type: cell-based
Sequence of Sigma intracellular receptor 2 (Homo sapiens) (Q5BJF2 whole entry): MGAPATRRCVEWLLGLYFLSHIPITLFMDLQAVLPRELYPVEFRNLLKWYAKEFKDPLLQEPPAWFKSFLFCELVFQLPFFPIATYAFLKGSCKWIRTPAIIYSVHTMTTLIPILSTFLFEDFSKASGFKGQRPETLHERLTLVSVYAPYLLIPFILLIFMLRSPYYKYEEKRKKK

[29] = molecular target: Sodium-dependent serotonin transporter (Homo sapiens) (UniProt P31645); assay: Displacement of [3H]-citalopram from recombinant human SERT expressed in HEK cell membranes at 10 uM incubated for 90 mins by scintillation counting method; procedure, shortened: as §1
Sequence of Sodium-dependent serotonin transporter (Homo sapiens) (P31645 whole entry, looked up): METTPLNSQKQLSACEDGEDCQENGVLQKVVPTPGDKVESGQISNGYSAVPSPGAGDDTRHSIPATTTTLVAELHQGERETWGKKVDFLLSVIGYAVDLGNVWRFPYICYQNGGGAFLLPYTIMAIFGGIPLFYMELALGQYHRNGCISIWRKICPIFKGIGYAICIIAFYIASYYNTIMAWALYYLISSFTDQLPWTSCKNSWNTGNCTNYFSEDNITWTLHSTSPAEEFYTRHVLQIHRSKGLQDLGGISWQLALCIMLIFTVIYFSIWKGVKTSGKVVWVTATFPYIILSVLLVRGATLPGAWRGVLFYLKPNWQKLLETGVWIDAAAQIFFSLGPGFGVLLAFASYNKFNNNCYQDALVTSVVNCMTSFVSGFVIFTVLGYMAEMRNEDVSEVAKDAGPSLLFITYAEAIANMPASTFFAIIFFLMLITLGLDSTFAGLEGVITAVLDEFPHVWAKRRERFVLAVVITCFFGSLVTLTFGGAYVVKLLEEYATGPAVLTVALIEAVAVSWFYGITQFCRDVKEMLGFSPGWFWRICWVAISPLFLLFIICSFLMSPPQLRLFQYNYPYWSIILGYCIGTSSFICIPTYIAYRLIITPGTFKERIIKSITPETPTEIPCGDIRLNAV

SMILES: Cn1c2cccc(=O)c-2nc2ccccc21 [PYOCYANIN]
- inhibition [1]: inactive
- IC50 (NIH3T3 [2]): 3.54 µg/mL (≈ 16.8 µM)
- IC50 (NIH3T3 [3]): 3.66 µg/mL (≈ 17.4 µM)
- inhibition [4]: inactive
- inhibition [5]: inactive
- inhibition [6]: inactive
- inhibition [7]: inactive
- inhibition [8]: inactive
- inhibition [9]: inactive
- inhibition [10]: inactive
- inhibition [11]: inactive
- inhibition [12]: inactive
- inhibition [13]: inactive
- inhibition [14]: inactive
- inhibition (Rattus norvegicus): inactive
- inhibition [15]: inactive
- inhibition [16]: inactive
- inhibition [17]: inactive
- inhibition [18]: inactive
- inhibition [19]: inactive
- inhibition [20]: inactive
- inhibition [21]: inactive
- inhibition [22]: inactive
- inhibition [23]: inactive
- inhibition [24]: inactive
- inhibition [25]: inactive
- inhibition [26]: inactive
- inhibition [27]: inactive
- inhibition [28]: inactive
- inhibition [29]: inactive
